# Measurements taken from ChEMBL document CHEMBL3808334, “Synthesis and in vitro evaluation of novel triazine analogues as anticancer agents and their interaction studies with bovine serum albumin” (Eur J Med Chem, 2016).
# Key:
# [1] = Growth inhibition of human OVCAR5 cells assessed as cell growth at 10^-8 M incubated for 48 hrs by sulforhodamine B assay; assay type: functional; conditions: OVCAR-5, 48 h, read-out: Activity
# [2] = Growth inhibition of human OVCAR3 cells assessed as cell growth at 10^-6 M incubated for 48 hrs by sulforhodamine B assay; assay type: functional; conditions: OVCAR-3, 48 h, read-out: Activity
# [3] = Growth inhibition of human MOLT4 cells assessed as cell growth at 10^-4 M incubated for 48 hrs by sulforhodamine B assay; assay type: functional; conditions: MOLT-4, 48 h, read-out: Activity
# Malme-3M [4] = experiment: Growth inhibition of human MALME-3M cells incubated for 48 hrs by sulforhodamine B assay; assay type: functional
# Summary of the method: (§1)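 Cells were plated at 5,000–40,000 per well according to doubling time and preincubated 24 h at 37 °C in 5% CO2; time-zero plates were then TCA-fixed. Five concentrations (10-fold or ½-log dilutions, DMSO stock) were incubated 48 h. Cells were TCA-fixed, stained with 0.4% SRB and read at 515 nm. GI50 was taken where [(Ti−Tz)/(C−Tz)]×100 = 50.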
# SN12C = experiment: Growth inhibition of human SN12C cells assessed as cell growth at 10^-6 M incubated for 48 hrs by sulforhodamine B assay; assay type: functional; conditions: read-out: Activity
# NCI-H322M [5] = experiment: Growth inhibition of human NCI-H322M cells assessed as cell growth at 10^-7 M incubated for 48 hrs by sulforhodamine B assay; assay type: functional; conditions: read-out: Activity
# [6] = Growth inhibition of human HL-60(TB) cells assessed as cell growth at 10^-4 M incubated for 48 hrs by sulforhodamine B assay; assay type: functional; conditions: HL-60, 48 h, read-out: Activity
# Summary of the method: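 Cells plated at 5,000–40,000/well according to doubling time and preincubated 24 h at 37 °C, 5% CO₂, with time-zero plates TCA-fixed. Drugs were kept as DMSO concentrates at 400× the top concentration and diluted in medium with 50 µg/ml gentamicin. Five 10-fold or ½-log dilutions were run for 48 h, followed by SRB staining and A515. Percent growth = (Ti−Tz)/(C−Tz)×100, or (Ti−Tz)/Tz×100 when Ti<Tz.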
# [7] = Growth inhibition of human HOP62 cells assessed as cell growth at 10 uM incubated for 48 hrs by sulforhodamine B assay; assay type: functional; conditions: HOP-62, 48 h, read-out: Activity
# [8] = Growth inhibition of human SF539 cells assessed as cell growth at 10^-8 M incubated for 48 hrs by sulforhodamine B assay; assay type: functional; conditions: SF-539, 48 h, read-out: Activity
# Malme-3M [9] = experiment: Growth inhibition of human MALME-3M cells assessed as cell growth at 10^-5 M incubated for 48 hrs by sulforhodamine B assay; assay type: functional; conditions: read-out: Activity
# [10] = Growth inhibition of human HCT116 cells assessed as cell growth at 10^-6 M incubated for 48 hrs by sulforhodamine B assay; assay type: functional; conditions: HCT-116, 48 h, read-out: Activity
# Summary of the method: (§2)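 Cells seeded at 5,000–40,000/well according to doubling time and preincubated 24 h at 37 °C, 5% CO2. Time-zero plates were TCA-fixed. DMSO concentrate was diluted in medium with 50 µg/ml gentamicin to give five concentrations (10-fold or ½ log steps), then exposed 48 h. Cells were TCA-fixed, stained with 0.4% SRB and read at 515 nm. Percent growth was taken against time-zero and control; GI50, TGI and LC50 derived.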
# [11] = Growth inhibition of human SKOV3 cells assessed as cell growth at 10^-8 M incubated for 48 hrs by sulforhodamine B assay; assay type: functional; conditions: SK-OV-3, 48 h, read-out: Activity
# [12] = Growth inhibition of human RPMI8226 cells assessed as cell growth at 10 uM incubated for 48 hrs by sulforhodamine B assay; assay type: functional; conditions: RPMI-8226, 48 h, read-out: Activity
# [13] = Growth inhibition of human HCT116 cells assessed as cell growth at 10^-4 M incubated for 48 hrs by sulforhodamine B assay; assay type: functional; conditions: HCT-116, 48 h, read-out: Activity; summary of the method: as §2
# [14] = Growth inhibition of human RPMI8226 cells assessed as cell growth at 10^-4 M incubated for 48 hrs by sulforhodamine B assay; assay type: functional; conditions: RPMI-8226, 48 h, read-out: Activity
# [15] = Growth inhibition of human SKOV3 cells assessed as cell growth at 10^-6 M incubated for 48 hrs by sulforhodamine B assay; assay type: functional; conditions: SK-OV-3, 48 h, read-out: Activity
# [16] = Growth inhibition of human HCT15 cells assessed as cell growth at 10^-4 M incubated for 48 hrs by sulforhodamine B assay; assay type: functional; conditions: HCT-15, 48 h, read-out: Activity; summary of the method: as §2
# NCI-H322M [17] = experiment: Growth inhibition of human NCI-H322M cells assessed as cell growth at 10^-6 M incubated for 48 hrs by sulforhodamine B assay; assay type: functional; conditions: read-out: Activity
# Albumin = Albumin (Bos taurus, UniProt P02769); experiment: Binding affinity to bovine serum albumin assessed as binding constant in emission spectra by Benesie-Hildebrand plot analysis; assay type: ADME; conditions: cattle, isolated protein
# Sequence of Albumin (P02769 whole entry): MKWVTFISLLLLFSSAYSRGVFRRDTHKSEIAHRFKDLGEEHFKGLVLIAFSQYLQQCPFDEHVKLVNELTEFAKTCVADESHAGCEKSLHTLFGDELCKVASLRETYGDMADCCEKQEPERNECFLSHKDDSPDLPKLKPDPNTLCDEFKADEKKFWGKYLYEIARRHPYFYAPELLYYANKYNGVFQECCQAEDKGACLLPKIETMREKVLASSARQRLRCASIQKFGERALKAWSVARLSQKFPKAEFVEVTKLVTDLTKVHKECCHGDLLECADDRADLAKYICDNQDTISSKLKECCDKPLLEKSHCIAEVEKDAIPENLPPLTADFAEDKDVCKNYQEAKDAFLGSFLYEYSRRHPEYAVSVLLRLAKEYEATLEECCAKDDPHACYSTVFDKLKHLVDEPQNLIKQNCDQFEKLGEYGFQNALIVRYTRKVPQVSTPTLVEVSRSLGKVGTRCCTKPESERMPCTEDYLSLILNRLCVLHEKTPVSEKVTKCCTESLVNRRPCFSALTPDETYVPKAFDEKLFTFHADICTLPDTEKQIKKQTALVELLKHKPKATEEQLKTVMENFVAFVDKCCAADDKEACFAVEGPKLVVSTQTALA
# Summary of the method: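 BSA, 10 µM, in 0.1 M phosphate buffer pH 7.4, titrated with compound (0–20 µM per the figure; diluted from 10⁻³ mol L⁻¹ DMSO stocks). Run at 300 K in a 1 cm quartz cell. UV spectra taken 200–800 nm after 5 min equilibration; fluorescence excited at 280 nm, emission 351 nm, slit 10 nm. K is the intercept/slope ratio of a linear fit of 1/(A₀−A) or 1/(F₀−F) vs 1/[compound].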
# U-251 = experiment: Growth inhibition of human U251 cells assessed as cell growth at 10^-8 M incubated for 48 hrs by sulforhodamine B assay; assay type: functional; conditions: U-251, 48 h, read-out: Activity
# [18] = Growth inhibition of human HOP92 cells assessed as cell growth at 10 uM incubated for 48 hrs by sulforhodamine B assay; assay type: functional; conditions: HOP-92, 48 h, read-out: Activity
# [19] = Growth inhibition of human HCT15 cells assessed as cell growth at 10^-8 M incubated for 48 hrs by sulforhodamine B assay; assay type: functional; conditions: HCT-15, 48 h, read-out: Activity; summary of the method: as §2
# MDA-MB-468 = experiment: Growth inhibition of human MDA-MB-468 cells assessed as cell growth at 10 uM incubated for 48 hrs by sulforhodamine B assay; assay type: functional; conditions: MDA-MB-468, 48 h, read-out: Activity
# [20] = Growth inhibition of human non-small cell lung cancer cells incubated for 48 hrs by sulforhodamine B assay; assay type: functional; conditions: Cancer cell lines; for CC50: read-out: LC50 (the source's name)
# NCI-H322M [21] = experiment: Growth inhibition of human NCI-H322M cells incubated for 48 hrs by sulforhodamine B assay; assay type: functional; summary of the method: as §1
# [22] = Growth inhibition of human PC3 cells incubated for 48 hrs by sulforhodamine B assay; assay type: functional; conditions: PC-3, 48 h; summary of the method: as §1
# [23] = Growth inhibition of human SNB19 cells assessed as cell growth at 10 uM incubated for 48 hrs by sulforhodamine B assay; assay type: functional; conditions: SNB-19, 48 h, read-out: Activity
# [24] = read-out: LC50 (the source's name)
# [25] = read-out: pLC50 (the source's name) (converted)
smiles,measurement,setting,value
c1ccc(-c2nc(Nc3ccc(-c4nc5ccccc5[nH]4)cc3)nc(N3CCOCC3)n2)cc1,growth at 0.01 µM,[1],90%
same,growth at 1 µM,[2],81%
same,growth at 100 µM,[3],-52%
same,GI50,Malme-3M [4]; read-out: GI50,2 µM
same,CC50,Malme-3M [4]; [24],7.42 µM
same,TGI,Malme-3M [4]; read-out: TGI,3.85 µM
same,GI50,Malme-3M [4]; read-out: pGI50 (converted),2 µM
same,CC50,Malme-3M [4]; [25],7.41 µM
same,TGI,Malme-3M [4]; read-out: pTGI (converted),3.89 µM
same,growth at 1 µM,SN12C,85%
same,growth at 0.1 µM,NCI-H322M [5],101%
same,growth at 100 µM,[6],-56%
same,growth at 10 µM,[7],-64.5%
same,growth at 0.01 µM,[8],98%
same,growth at 10 µM,Malme-3M [9],-73%
same,growth at 1 µM,[10],16%
same,growth at 0.01 µM,[11],95%
same,growth at 10 µM,[12],-22.6%
same,growth at 100 µM,[13],-69%
same,growth at 100 µM,[14],-37%
same,growth at 1 µM,[15],104%
same,growth at 100 µM,[16],-49%
same,growth at 1 µM,NCI-H322M [17],86%
same,K,Albumin,3.2 ×10⁴ /M
same,growth at 0.01 µM,U-251,105%
same,growth at 10 µM,[18],-66.2%
same,growth at 0.01 µM,[19],96%
same,growth at 10 µM,MDA-MB-468,-62.7%
same,GI50,[20],1.74 µM
same,TGI,[20],3.67 µM
same,CC50,[20],14.2 µM
same,GI50,NCI-H322M [21]; read-out: GI50,1.65 µM
same,CC50,NCI-H322M [21]; [24],6.67 µM
same,TGI,NCI-H322M [21]; read-out: TGI,3.31 µM
same,GI50,NCI-H322M [21]; read-out: pGI50 (converted),1.66 µM
same,CC50,NCI-H322M [21]; [25],6.61 µM
same,TGI,NCI-H322M [21]; read-out: pTGI (converted),3.31 µM
same,GI50,[22]; read-out: GI50,1.8 µM
same,CC50,[22]; [24],7.37 µM
same,TGI,[22]; read-out: TGI,3.64 µM
same,GI50,[22]; read-out: pGI50 (converted),1.82 µM
same,CC50,[22]; [25],7.41 µM
same,TGI,[22]; read-out: pTGI (converted),3.63 µM
same,growth at 10 µM,[23],-18.6%
Fc1ccc(-c2nc(Nc3ccc(-c4nc5ccccc5[nH]4)cc3)nc(N3CCOCC3)n2)cc1,growth at 0.01 µM,[1],93%
same,growth at 1 µM,[2],89%
same,growth at 100 µM,[3],-33%
same,GI50,Malme-3M [4]; read-out: GI50,2.05 µM
same,CC50,Malme-3M [4]; [24],7.63 µM
same,TGI,Malme-3M [4]; read-out: TGI,3.95 µM
same,GI50,Malme-3M [4]; read-out: pGI50 (converted),2.04 µM
same,CC50,Malme-3M [4]; [25],7.59 µM
same,TGI,Malme-3M [4]; read-out: pTGI (converted),3.98 µM
same,growth at 1 µM,SN12C,89%
same,growth at 0.1 µM,NCI-H322M [5],102%
same,growth at 100 µM,[6],-20%
same,growth at 10 µM,[7],-27.3%
same,growth at 0.01 µM,[8],98%
same,growth at 10 µM,Malme-3M [9],-71%
same,growth at 1 µM,[10],102%
same,growth at 0.01 µM,[11],99%
same,growth at 10 µM,[12],-13.8%
same,growth at 100 µM,[13],-78%
same,growth at 100 µM,[14],-14%
same,growth at 1 µM,[15],101%
same,growth at 100 µM,[16],-13%
same,growth at 1 µM,NCI-H322M [17],93%
same,K,Albumin,7.9 ×10⁴ /M
same,growth at 0.01 µM,U-251,101%
same,growth at 10 µM,[18],-6.57%
same,growth at 0.01 µM,[19],97%
same,growth at 10 µM,MDA-MB-468,-1.23%
same,GI50,[20],2.68 µM
same,TGI,[20],6.65 µM
same,CC50,[20],7.76 µM
same,GI50,NCI-H322M [21]; read-out: GI50,3.62 µM
same,CC50,NCI-H322M [21]; [24],> 100 µM
same,TGI,NCI-H322M [21]; read-out: TGI,> 100 µM
same,GI50,NCI-H322M [21]; read-out: pGI50 (converted),3.63 µM
same,CC50,NCI-H322M [21]; [25],> 100 µM
same,TGI,NCI-H322M [21]; read-out: pTGI (converted),> 100 µM
same,GI50,[22]; read-out: GI50,2.39 µM
same,CC50,[22]; [24],> 100 µM
same,TGI,[22]; read-out: TGI,6.66 µM
same,GI50,[22]; read-out: pGI50 (converted),2.4 µM
same,CC50,[22]; [25],> 100 µM
same,TGI,[22]; read-out: pTGI (converted),6.61 µM
same,growth at 10 µM,[23],17.5%
